Source: PubChem BioAssay
Compounds with a hit are over-represented: about 2.4% of the library has one in this group of screens.
UBC9 SUMO inh: blocks human SUMOylation mediated by UBC9; inhibition, % at 35 µM; AID 2006; 0.36% of 290,000 active; HTRF SUMOylation assay, SAE1/SAE2 + UBC9, in vitro; P63279; in the data active = inhibition above about 50%, passing the limit was not always enough
Target sequence (P63279 whole entry, looked up): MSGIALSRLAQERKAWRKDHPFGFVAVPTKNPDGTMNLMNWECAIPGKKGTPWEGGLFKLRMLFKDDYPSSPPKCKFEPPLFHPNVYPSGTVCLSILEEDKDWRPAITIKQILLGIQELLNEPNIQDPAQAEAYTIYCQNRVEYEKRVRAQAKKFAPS
PfM18AAP inh-1: PfM18AAP enzyme inhibition; recombinant PfM18AAP, H-Glu-NHMec fluorogenic cleavage; inhibition, % at 7.35 µM; 1.2% of 290,000 active; AID 1822;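 active = inhibition above the campaign mean inhibition over all tested compounds plus 3 SD, cut at about 28% in these data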;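 also: 0% = plate median of test compound wells and 100% = 2 mM ZnCl2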
APOBEC3G inh: APOBEC3G (human) deaminase inhibition; Q9HC16; recombinant A3G, ssDNA deamination FAM/TAMRA fluorescence; inhibition, % at 20 µM; 0.28% of 330,000 active; AID 493012;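 active = inhibition of at least 40% at 20 µM, with no more than 30% in the related APOBEC3A deaminase screen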;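 also: plate controls were DMSO wells with A3G for no effect and wells lacking A3G enzyme for full effect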
HKDC1 inh: HKDC1 (human) hexokinase inhibition; Q2TB90; recombinant HKDC1, G6PDH/diaphorase resazurin coupled fluorescence; inhibition, % at 20 µM; 0.16% of 340,000 active; AID 493160;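 active = inhibition above about 35% when tested at 20 µM, limit read from the data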;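 also: plate controls were DMSO wells with enzyme for no effect and DMSO wells lacking enzyme for full effect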
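Test system: recombinant HKDC1 (HK5) hexokinase enzyme, produced in-house; Amount: enzyme 5 µg/mL final; Buffer or medium: Tris pH 8.0 buffer with MgCl2, Tween-20, BSA, BME; Reagent: glucose and ATP substrates; Doses: 20 µM test compound, 1% DMSO; Incubation: 90 min reaction incubation at room temperature, dark; Detection: resorufin fluorescence at 613 nm.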
APOBEC3A inh: blocks human APOBEC3A ssDNA deamination. P31941. recombinant A3A, FAM/TAMRA ssDNA deamination fluorescence. inhibition, % at 20 µM. 0.41% of 330,000 active. AID 493011;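 active = at least 40% inhibition at 20 µM here, with at most 30% in a related deaminase screen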;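 also: plate controls were A3A with DMSO for no effect and wells lacking A3A enzyme for full effect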
Target sequence (P31941 whole entry, looked up): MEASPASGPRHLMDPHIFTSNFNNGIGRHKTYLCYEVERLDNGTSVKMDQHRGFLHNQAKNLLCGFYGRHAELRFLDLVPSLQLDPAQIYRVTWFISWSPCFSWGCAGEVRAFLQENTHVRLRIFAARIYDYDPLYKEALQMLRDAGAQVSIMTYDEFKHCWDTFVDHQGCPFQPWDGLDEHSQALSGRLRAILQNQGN
PfGluPho inh: PfG6PD (Plasmodium falciparum) enzyme inhibition | 0.78% of 350,000 active | AID 504690 | PfGluPho enzyme, NADPH resazurin-diaphorase fluorescence | inhibition, % at 20 µM;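 active = inhibition reaching at least a set limit at 20 µM in the primary screen, cut at about 59% in these data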;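 also: 0% = DMSO wells with substrate and 100% = DMSO wells lacking glucose-6-phosphate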
PfM18AAP inh-2: PfM18AAP inhibition, confirmation | shares compounds with PfM18AAP inh-1 | recombinant PfM18AAP, H-Glu-NHMec fluorogenic cleavage | inhibition, % at 7.35 µM | 28% of 2,400 active;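 active = mean inhibition over replicate wells above the hit cutoff set for the earlier primary screen, cut at about 29% in these data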;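 also: 0% = median of test compound wells and 100% = 2 mM ZnCl2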
CTSL1 confirm: Cathepsin L (human) inhibition, confirmation; shares compounds with PfM18AAP inh-1; purified cathepsin L1, Z-Leu-Arg-MCA fluorescence; inhibition, % at 5.96 µM; 2,400 tested, under 10 active; AID 2178;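 active = average inhibition across replicates above the hit cutoff set in the earlier primary screen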;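 also: 0% = median of test compound wells and 100% = Z-Phe-Ala-diazomethylketone 1 µM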
An asterisk follows results filed as active; ? = inconclusive; nt = no result given.

SMILES | UBC9 SUMO inh | PfM18AAP inh-1 | APOBEC3G inh | HKDC1 inh | APOBEC3A inh | PfGluPho inh | PfM18AAP inh-2 | CTSL1 confirm
O=C(c1ccc(-c2ccc([N+](=O)[O-])cc2Cl)o1)N1CCOCC1 | 18.9 | 38.5* | 2.6 | -10.7 | 2.5 | 3.1 | -19.8 | 4.4
O=C(Nc1ccc(Cl)cc1Cl)Nn1cnnc1 | 13.4 | 82.5* | -6.5 | 6.9 | -2.8 | 3.8 | 76.8* | -2.4
O=C(Nc1ccccc1)Nc1cccc(Cl)c1 | -9.5 | 11.6 | 1.2 | -7.7 | 0.7 | 16.2 | nt | nt
CC1CCN(c2nc3c(N)ncnc3n2[C@@H]2O[C@H](CO)[C@@H](O)[C@H]2O)CC1 | 9.9 | 1.5 | -9.6 | -5.8 | -0.8 | 2.0 | nt | nt
CCC(=O)N(Cc1cc2ccccc2[nH]c1=O)C(C)C | 14.2 | 3.9 | -4.4 | 6.2 | -0.4 | 1.7 | nt | nt
CC(/C=N/n1cnnc1)=C\c1ccccc1 | 0.2 | 6.3 | -1.0 | 3.0 | 0.5 | 7.2 | nt | nt
Nc1c(C(=O)Nc2ccc(Cl)cc2)sc2nc(N3CCOCC3)c3c(c12)CCCC3 | 1.8 | 42.3* | 2.4 | 6.2 | -5.7 | 43.6 | -0.1 | 0.1
Cc1nc([N+](=O)[O-])c(Br)n1CC(=O)c1ccccc1 | -0.2 | 0.9 | -5.3 | 8.3 | -4.7 | 5.0 | nt | nt
Cc1c(C(=O)NCc2n[nH]c(=S)n2-c2ccc(F)cc2)cccc1[N+](=O)[O-] | -15.2 | 32.6* | 11.6 | -2.5 | -5.7 | 35.2 | 8.0 | 2.1
O=C(N/N=C/c1ccc(O)c(O)c1O)/C(=C/c1ccc([N+](=O)[O-])cc1)NC(=O)c1ccccc1 | 48.7 | 54.0* | 35.8 | 24.6 | 39.3 | 83.8* | 33.9* | -2.2
Cc1nn(C)cc1C(C(=O)NC1CCCCC1)N(C(=O)Cc1cccs1)c1ccc(F)cc1 (stereo not given) | -11.9 | 0.0 | -2.6 | 2.2 | -0.7 | -7.2 | nt | nt
CCC(C)(C)n1nnnc1CN(Cc1cc2cc(OC)c(OC)cc2[nH]c1=O)C1CCCC1 | 61.2 | 32.6* | -1.6 | -5.1 | -2.3 | 2.3 | 6.2 | 5.3
COc1ccc([C@@H]2[C@@H]3C(=O)N(C(C)(C)C)C(=O)[C@@H]3[C@]3(Cc4ccc(Cl)cc4)C(=O)N(c4ccc(OC)cc4)C(=O)N23)cc1 | nt | nt | -9.5 | -3.0 | -5.1 | -0.2 | nt | nt
CC1C/C(=N/N2C(=O)CSC2=S)CC(C)(C)C1 (stereo not given) | -17.6 | 38.0* | -6.8 | -6.3 | -5.6 | -6.6 | -19.7 | -2.5
Cc1ccc2nc(-c3ccc(O)c(O)c3)cn2c1 | 9.6 | 69.9* | 6.2 | 4.6 | -12.7 | 25.0 | 54.8* | -7.8
COc1ccc(-n2nc(C(=O)NCC(=O)N3CCN(c4ccccn4)CC3)c3ccccc3c2=O)c(OC)c1 | nt | nt | -6.8 | -6.1 | -4.2 | -11.5 | nt | nt
Cc1ccccc1-n1c(C)n[nH]c1=S | 5.0 | 10.2 | 6.3 | -9.3 | -2.7 | 41.0 | nt | nt
COc1cc(/C=N/N2C(=O)CSC2=S)ccc1O | -5.5 | 32.6* | 1.2 | 1.1 | 2.6 | 1.5 | 9.5 | -1.5
Cc1ccc2[nH]c3c(c2c1)CCc1cn[nH]c1-3 | 27.1 | 33.1* | -0.3 | 20.1 | 1.4 | 40.1 | -20.6 | 4.7
CCOc1cc(C2C3=C(CC(C)(C)CC3=O)N(CCCOC)C3=C2C(=O)CC(C)(C)C3)ccc1OC | 9.8 | 9.6 | 4.7 | -9.1 | 0.9 | 19.1 | nt | nt
O=C(O)c1ccc(N2C(=O)c3cccc4c(C(=O)O)ccc(c34)C2=O)cc1 | 24.2 | -15.0 | nt | 5.3 | nt | 6.5 | nt | nt
CCOCCCNC(=O)C(c1ccccc1)N(Cc1cccs1)C(=O)CNC(=O)c1ccccc1 (stereo not given) | 0.0 | 0.1 | -1.8 | -11.4 | 0.6 | -12.1 | nt | nt
CC(=O)Nc1ccc(NC(=O)CC2Nc3cccc4cccc(c34)NC2=O)cc1 (stereo not given) | ? | 32.5* | 36.4 | 7.1 | 20.9 | 39.9 | -36.1 | -4.1
N#C/C(=C\c1ccccc1)C(=O)Nc1nncs1 | 1.0 | 34.6* | -4.8 | 10.2 | -0.9 | -12.8 | 36.8* | -1.9
Nc1nnc(-c2cc3ccccc3oc2=O)s1 | ? | 2.2 | -5.6 | -9.2 | -0.3 | 11.6 | nt | nt
O=C1Nc2ccccc2/C1=C/c1ccc([N+](=O)[O-])cc1 | 4.8 | 35.1* | -6.5 | -7.3 | -3.0 | 0.8 | -1.9 | -1.7
COC(=O)CCC(=O)OC1(C)C(=O)C2=CN(CCCCO)C(c3ccc(OC)cc3)=CC2=C(Br)C1=O (stereo not given) | 38.7 | 18.7 | -8.6 | nt | 4.5 | nt | nt | nt
O=C1CSC(=S)N1/N=C/c1ccc2c(c1)OCCO2 | 12.1 | 33.9* | -5.7 | 1.8 | -0.2 | -6.1 | -9.2 | -0.2
CCn1c(SCC(=O)Nc2ccc(OC)cc2)nnc1-c1ccco1 | 4.9 | 5.5 | -8.5 | -0.9 | -7.1 | 32.0 | nt | nt
